Assay results reported in ChEMBL document CHEMBL1156109, “Synthesis and antioxidant properties of dendritic polyphenols” (Bioorg Med Chem Lett, 2009).
Activity calls are given as the source filed them. The rule behind the calls is not given here.

Assays:
[1] = Prooxidant effect on Cu2+-induced pBR322 DNA damage at 0.35 to 45 uM after 1 hr; type: functional
Outline: (§1)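 Pro-oxidant test: pBR322 plasmid incubated with 10 μM Cu2+ at 37 °C for 1 h with compound at final 0.35–45 μM. DNA damage judged by agarose gel electrophoresis.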

[2] = system: Radical scavenging activity; test: Antioxidant activity assessed as DPPH free radical scavenging activity within 1 mins; type: functional
[3] = Antioxidant activity assessed as protection against AAPH-induced pBR322 plasmid DNA strand open circular form at 0.35 to 45 uM after 4 hrs by agarose gel electrophoresis; type: functional
Outline: (§2)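 pBR322 plasmid DNA incubated with AAPH (final 10 mM) at 37 °C for 4 h, with or without antioxidant at final 0.35–45 μM. Agarose electrophoresis then compares supercoiled and open circular band intensities with a no-AAPH control.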

[4] = system: Radical scavenging activity; test: Antioxidant activity assessed as DPPH free radical scavenging activity within 10 mins; type: functional
[5] = Antioxidant activity assessed as inhibition of AAPH-induced lipid peroxidation in human plasma LDL after 18 hrs by gel electrophoresis; type: functional, cell-free
Outline: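 LDL oxidized with 10 mM AAPH for 18 h at 37 °C, with or without antioxidant. Azo initiator used instead of Cu2+ so that metal pro-oxidant effects are avoided. Read-out is anodic migration on agarose gel, with AAPH-oxidized LDL set as 100% migration.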

[6] = Antioxidant activity against linoleic acid assessed as inhibition of beta-carotene bleaching at 12 uM after 180 mins; type: functional; set-up: scale not given: the % may be the effect or the level left
Outline: (§3)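 Linoleic acid/β-carotene emulsion held at 50 °C for 180 min with antioxidant across a range of concentrations. Bleaching of β-carotene followed as A470. % A470 = (sample A470 at 180 min / at 0 min ×100) minus the same ratio for a no-antioxidant control.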

[7] = Antioxidant activity against linoleic acid assessed as inhibition of beta-carotene bleaching after 180 mins; type: functional; outline: as §3
[8] = Antioxidant activity assessed as protection against AAPH-induced pBR322 plasmid DNA strand open circular form at 11 to 45 uM after 4 hrs by agarose gel electrophoresis; type: functional
Outline: (§4)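 pBR 322 plasmid DNA incubated with AAPH (10 mM final) at 37 °C for 4 h, with or without antioxidant (0.35-45 μM final). Samples then run on agarose electrophoresis. Protection was judged from the supercoiled (S) band intensity against a control without AAPH. AAPH converts the DNA to the open circular (O) form.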

[9] = Antioxidant activity assessed as protection against AAPH-induced pBR322 plasmid DNA strand open circular form at <5 uM after 4 hrs by agarose gel electrophoresis; type: functional; outline: as §4
[10] = Prooxidant effect on Cu2+-induced pBR322 DNA damage at 3 to 45 uM after 1 hr; type: functional
[11] = Antioxidant activity assessed as protection against AAPH-induced pBR322 plasmid DNA strand open circular form at 5 uM after 4 hrs by agarose electrophoresis; type: functional; outline: as §4
[12] = Antioxidant activity assessed as protection against AAPH-induced pBR322 plasmid DNA strand open circular form at >= 45 uM after 4 hrs by agarose gel electrophoresis; type: functional; outline: as §2
[13] = Prooxidant effect on Cu2+-induced pBR322 DNA damage at 25 to 45 uM after 1 hr; type: functional; settings: 23 and 45 uM; in the assay text read “23 and 45 uM” for “25 to 45 uM”; outline: as §1

## Cc1c(C)c2c(c(C)c1O)CCC(C)(C(=O)O)O2 (centres undefined) [TROLOX]
[1]
  Activity: Active
[2]
  IC50: 27.6 µM
[3]
  Activity: inactive

## COc1cc(C=O)cc(OC)c1O [SYRINGALDEHYDE]
[4]
  IC50: > 100 µM
[5]
  Activity: inactive
[6]
  Activity: 12%
[1]
  Activity: inactive

## COc1cc(CN(Cc2ccc(CN(Cc3cc(I)c(O)c(OC)c3)Cc3cc(I)c(O)c(OC)c3)cc2)Cc2cc(I)c(O)c(OC)c2)cc(I)c1O
[5]
  Activity: Dose-dependent effect
[7]
  Activity: Active
[3]
  Activity: inactive

## O=c1c(O)c(-c2ccc(O)c(O)c2)oc2cc(O)cc(O)c12
[8]
  Activity: Active
[9]
  Activity: inactive
[10]
  Activity: Active
[11]
  Activity: inactive

## COc1cc(CN(Cc2ccc(CN(Cc3cc(OC)c(O)c(OC)c3)Cc3cc(OC)c(O)c(OC)c3)cc2)Cc2cc(OC)c(O)c(OC)c2)cc(OC)c1O
[5]
  Activity: Dose-dependent effect
[7]
  Activity: Active
[8]
  Activity: Active
[9]
  Activity: inactive
[10]
  Activity: Active
[11]
  Activity: Active

## NCc1ccc(CN)cc1
[6]
  Activity: 16%

## COc1cc(CN(Cc2ccc(CN(Cc3ccc(O)c(OC)c3)Cc3ccc(O)c(OC)c3)cc2)Cc2ccc(O)c(OC)c2)ccc1O
[5]
  Activity: Dose-dependent effect
[7]
  Activity: Active
[12]
  Activity: Active
[13]
  Activity: Active

## COc1cc(C=O)ccc1O [VANILLIN]
[4]
  IC50: > 100 µM
[5]
  Activity: inactive
[6]
  Activity: < 5%
[1]
  Activity: inactive
